Measured values from publication PMC9236207 (ACS Pharmacology & Translational Science, 2022).

Experiments:
ACE2 [1] = molecular target: T1, ACE2 (Homo sapiens, UniProt Q9BYF1); test: ACE2 binding by microscale thermophoresis
Method in brief: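 Seven-point twofold compound dilution series. MST at 45% excitation and medium MST power. Kd (± standard error) fitted from the change in normalized fluorescence. A poly-His peptide counterscreen was run under identical conditions.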

ACE2 [2] = molecular target: T1, ACE2; test: ACE2 enzymatic assay; format: biochemical
Method in brief: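 Fluorometric assay with His-tagged ACE2 extracellular domain at 0.2 nM final in PBS pH 7.4, 0.01% Tween-20, preincubated with compound for 15 min at RT. Then MCA-Ala-Pro-Lys(Dnp)-OH substrate was added (60 μM stock). Fluorescence read at 340/440 nm at 0 and 15 min, RT.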

T1 sequence (Q9BYF1 18-740): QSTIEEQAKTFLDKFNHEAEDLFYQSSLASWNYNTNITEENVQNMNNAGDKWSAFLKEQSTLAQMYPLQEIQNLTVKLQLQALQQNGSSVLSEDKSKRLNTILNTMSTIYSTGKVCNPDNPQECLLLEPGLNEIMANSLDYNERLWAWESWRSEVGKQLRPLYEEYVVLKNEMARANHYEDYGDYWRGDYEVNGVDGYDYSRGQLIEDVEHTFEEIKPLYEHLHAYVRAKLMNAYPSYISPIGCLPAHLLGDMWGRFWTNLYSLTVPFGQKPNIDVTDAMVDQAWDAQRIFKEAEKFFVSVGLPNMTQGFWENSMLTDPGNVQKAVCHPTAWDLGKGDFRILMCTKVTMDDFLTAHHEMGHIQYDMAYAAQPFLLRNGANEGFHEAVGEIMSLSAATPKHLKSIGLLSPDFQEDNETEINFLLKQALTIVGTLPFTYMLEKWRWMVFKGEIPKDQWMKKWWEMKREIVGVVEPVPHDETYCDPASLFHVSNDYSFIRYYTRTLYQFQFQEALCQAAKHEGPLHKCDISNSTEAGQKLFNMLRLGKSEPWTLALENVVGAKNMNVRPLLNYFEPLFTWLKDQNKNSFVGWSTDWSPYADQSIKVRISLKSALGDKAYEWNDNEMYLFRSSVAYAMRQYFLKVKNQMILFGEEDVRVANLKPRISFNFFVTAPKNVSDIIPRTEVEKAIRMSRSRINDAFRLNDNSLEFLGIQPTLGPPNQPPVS

CC(C)C[C@H](N[C@@H](Cc1cncn1Cc1cc(Cl)cc(Cl)c1)C(=O)O)C(=O)O [MLN-4760]
Kd (ACE2 [1]): 702 nM | IC50 (ACE2 [2]): 1.5 nM
